Experimental data from ChEMBL document CHEMBL4152188, “Design, synthesis and biological evaluation of C(4) substituted monobactams as antibacterial agents against multidrug-resistant Gram-negative bacteria” (Eur J Med Chem, 2018).
In brackets after ≈: the same amount, converted by molar mass. Each block holds one molecule with its values, some of them ahead of it.

Legend:
Format in all cases: functional
[1] = system: Escherichia coli; experiment: Antibacterial activity against extended-spectrum beta-lactamase producing Escherichia coli isolate 212648 after 18 hrs by CLSI broth microdilution method; conditions: isolate 212648, 18 h
[2] = system: Escherichia coli; experiment: Selectivity index, ratio of MIC for against extended-spectrum beta-lactamase producing Escherichia coli isolate 208687 to MIC for extended-spectrum beta-lactamase producing Escherichia coli isolate 208687 in presence of BPL
[3] = system: Escherichia coli; experiment: Antibacterial activity against Escherichia coli isolate 210737 after 18 hrs by CLSI broth microdilution method; conditions: isolate 210737, 18 h
[4] = system: Escherichia coli; experiment: Antibacterial activity against extended-spectrum beta-lactamase producing Escherichia coli isolate 208687 after 18 hrs by CLSI broth microdilution method; conditions: isolate 208687, 18 h
[5] = system: Escherichia coli; experiment: Antibacterial activity against extended-spectrum beta-lactamase producing Escherichia coli isolate 208687 after 18 hrs in presence of BPL by CLSI broth microdilution method; conditions: isolate 208687, 18 h
Outline: (§1)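 CLSI broth microdilution against clinical isolates (ESBL E. coli, KPC-2 MDR K. pneumoniae, IMP-4 MDR P. aeruginosa; five per species). Iron limitation: Mueller-Hinton broth supplemented with 16 mg/liter 2,2'-bipyridyl to complex iron and induce iron uptake systems. Read-out: MIC.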

[6] = system: Escherichia coli; experiment: Antibacterial activity against Escherichia coli isolate 210737 after 18 hrs in presence of BPL by CLSI broth microdilution method; conditions: isolate 210737, 18 h; outline: as §1
[7] = system: Escherichia coli; experiment: Selectivity index, ratio of MIC for against Escherichia coli isolate 210737 to MIC for Escherichia coli isolate 210737 in presence of BPL
[8] = system: Escherichia coli; experiment: Antibacterial activity against extended-spectrum beta-lactamase producing Escherichia coli isolate 212648 after 18 hrs in presence of BPL by CLSI broth microdilution method; conditions: isolate 212648, 18 h; outline: as §1
[9] = system: Escherichia coli; experiment: Selectivity index, ratio of MIC for against extended-spectrum beta-lactamase producing Escherichia coli isolate 212648 to MIC for extended-spectrum beta-lactamase producing Escherichia coli isolate 212648 in presence of BPL
[10] = system: Escherichia coli; experiment: Antibacterial activity against extended-spectrum beta-lactamase producing Escherichia coli isolate 209285 after 18 hrs by CLSI broth microdilution method; conditions: isolate 209285, 18 h
[11] = system: Escherichia coli; experiment: Antibacterial activity against extended-spectrum beta-lactamase producing Escherichia coli isolate 209285 after 18 hrs in presence of BPL by CLSI broth microdilution method; conditions: isolate 209285, 18 h; outline: as §1
[12] = system: Escherichia coli; experiment: Selectivity index, ratio of MIC for against extended-spectrum beta-lactamase producing Escherichia coli isolate 209285 to MIC for extended-spectrum beta-lactamase producing Escherichia coli isolate 209285 in presence of BPL
[13] = system: Escherichia coli; experiment: Antibacterial activity against extended-spectrum beta-lactamase producing Escherichia coli isolate 106342 after 18 hrs by CLSI broth microdilution method; conditions: isolate 106342, 18 h
[14] = system: Escherichia coli; experiment: Antibacterial activity against extended-spectrum beta-lactamase producing Escherichia coli isolate 106342 after 18 hrs in presence of BPL by CLSI broth microdilution method; conditions: isolate 106342, 18 h; outline: as §1
[15] = system: Escherichia coli; experiment: Selectivity index, ratio of MIC for against extended-spectrum beta-lactamase producing Escherichia coli isolate 106342 to MIC for extended-spectrum beta-lactamase producing Escherichia coli isolate 106342 in presence of BPL
[16] = system: Klebsiella pneumoniae; experiment: Antibacterial activity against KPC-2 producing Klebsiella pneumoniae isolate 212423 after 18 hrs by CLSI broth microdilution method; conditions: isolate 212423, 18 h
[17] = system: Klebsiella pneumoniae; experiment: Antibacterial activity against KPC-2 producing Klebsiella pneumoniae isolate 212423 after 18 hrs in presence of BPL by CLSI broth microdilution method; conditions: isolate 212423, 18 h; outline: as §1
[18] = system: Klebsiella pneumoniae; experiment: Selectivity index, ratio of MIC for against KPC-2 producing Klebsiella pneumoniae isolate 212423 to MIC for against KPC-2 producing Klebsiella pneumoniae isolate 212423 in presence of BPL
[19] = system: Klebsiella pneumoniae; experiment: Antibacterial activity against KPC-2 producing Klebsiella pneumoniae isolate 209632 after 18 hrs by CLSI broth microdilution method; conditions: isolate 209632, 18 h
[20] = system: Klebsiella pneumoniae; experiment: Antibacterial activity against KPC-2 producing Klebsiella pneumoniae isolate 209632 after 18 hrs in presence of BPL by CLSI broth microdilution method; conditions: isolate 209632, 18 h; outline: as §1
[21] = system: Klebsiella pneumoniae; experiment: Selectivity index, ratio of MIC for against KPC-2 producing Klebsiella pneumoniae isolate 209632 to MIC for against KPC-2 producing Klebsiella pneumoniae isolate 209632 in presence of BPL
[22] = system: Klebsiella pneumoniae; experiment: Antibacterial activity against KPC-2 producing Klebsiella pneumoniae isolate 209735 after 18 hrs by CLSI broth microdilution method; conditions: isolate 209735, 18 h
[23] = system: Klebsiella pneumoniae; experiment: Antibacterial activity against KPC-2 producing Klebsiella pneumoniae isolate 209735 after 18 hrs in presence of BPL by CLSI broth microdilution method; conditions: isolate 209735, 18 h; outline: as §1
[24] = system: Klebsiella pneumoniae; experiment: Selectivity index, ratio of MIC for against KPC-2 producing Klebsiella pneumoniae isolate 209735 to MIC for against KPC-2 producing Klebsiella pneumoniae isolate 209735 in presence of BPL
[25] = system: Klebsiella pneumoniae; experiment: Antibacterial activity against KPC-2 producing Klebsiella pneumoniae isolate 212232 after 18 hrs by CLSI broth microdilution method; conditions: isolate 212232, 18 h
[26] = system: Klebsiella pneumoniae; experiment: Antibacterial activity against KPC-2 producing Klebsiella pneumoniae isolate 212232 after 18 hrs in presence of BPL by CLSI broth microdilution method; conditions: isolate 212232, 18 h; outline: as §1
[27] = system: Klebsiella pneumoniae; experiment: Selectivity index, ratio of MIC for against KPC-2 producing Klebsiella pneumoniae isolate 212232 to MIC for against KPC-2 producing Klebsiella pneumoniae isolate 212232 in presence of BPL
[28] = system: Klebsiella pneumoniae; experiment: Antibacterial activity against KPC-2 producing Klebsiella pneumoniae isolate 212229 after 18 hrs by CLSI broth microdilution method; conditions: isolate 212229, 18 h
[29] = system: Klebsiella pneumoniae; experiment: Antibacterial activity against KPC-2 producing Klebsiella pneumoniae isolate 212229 after 18 hrs in presence of BPL by CLSI broth microdilution method; conditions: isolate 212229, 18 h; outline: as §1
[30] = system: Klebsiella pneumoniae; experiment: Selectivity index, ratio of MIC for against KPC-2 producing Klebsiella pneumoniae isolate 212229 to MIC for against KPC-2 producing Klebsiella pneumoniae isolate 212229 in presence of BPL
[31] = system: Pseudomonas aeruginosa; experiment: Antibacterial activity against IMP-4 producing Pseudomonas aeruginosa isolate 212886 after 18 hrs by CLSI broth microdilution method; conditions: isolate 212886, 18 h
[32] = system: Pseudomonas aeruginosa; experiment: Antibacterial activity against IMP-4 producing Pseudomonas aeruginosa isolate 212886 after 18 hrs in presence of BPL by CLSI broth microdilution method; conditions: isolate 212886, 18 h; outline: as §1
[33] = system: Pseudomonas aeruginosa; experiment: Selectivity index, ratio of MIC for against IMP-4 producing Pseudomonas aeruginosa isolate 212886 to MIC for against IMP-4 producing Pseudomonas aeruginosa isolate 212886 in presence of BPL
[34] = system: Pseudomonas aeruginosa; experiment: Antibacterial activity against IMP-4 producing Pseudomonas aeruginosa isolate 209471 after 18 hrs by CLSI broth microdilution method; conditions: isolate 209471, 18 h
[35] = system: Pseudomonas aeruginosa; experiment: Antibacterial activity against IMP-4 producing Pseudomonas aeruginosa isolate 209471 after 18 hrs in presence of BPL by CLSI broth microdilution method; conditions: isolate 209471, 18 h; outline: as §1
[36] = system: Pseudomonas aeruginosa; experiment: Selectivity index, ratio of MIC for against IMP-4 producing Pseudomonas aeruginosa isolate 209471 to MIC for against IMP-4 producing Pseudomonas aeruginosa isolate 209471 in presence of BPL
[37] = system: Pseudomonas aeruginosa; experiment: Antibacterial activity against IMP-4 producing Pseudomonas aeruginosa isolate 208247 after 18 hrs by CLSI broth microdilution method; conditions: isolate 208247, 18 h
[38] = system: Pseudomonas aeruginosa; experiment: Antibacterial activity against IMP-4 producing Pseudomonas aeruginosa isolate 208247 after 18 hrs in presence of BPL by CLSI broth microdilution method; conditions: isolate 208247, 18 h; outline: as §1
[39] = system: Pseudomonas aeruginosa; experiment: Selectivity index, ratio of MIC for against IMP-4 producing Pseudomonas aeruginosa isolate 208247 to MIC for against IMP-4 producing Pseudomonas aeruginosa isolate 208247 in presence of BPL
[40] = system: Pseudomonas aeruginosa; experiment: Antibacterial activity against IMP-4 producing Pseudomonas aeruginosa isolate 209321 after 18 hrs by CLSI broth microdilution method; conditions: isolate 209321, 18 h
[41] = system: Pseudomonas aeruginosa; experiment: Antibacterial activity against IMP-4 producing Pseudomonas aeruginosa isolate 209321 after 18 hrs in presence of BPL by CLSI broth microdilution method; conditions: isolate 209321, 18 h; outline: as §1
[42] = system: Pseudomonas aeruginosa; experiment: Selectivity index, ratio of MIC for against IMP-4 producing Pseudomonas aeruginosa isolate 209321 to MIC for against IMP-4 producing Pseudomonas aeruginosa isolate 209321 in presence of BPL
[43] = system: Pseudomonas aeruginosa; experiment: Antibacterial activity against IMP-4 producing Pseudomonas aeruginosa isolate 207272 after 18 hrs by CLSI broth microdilution method; conditions: isolate 207272, 18 h
[44] = system: Pseudomonas aeruginosa; experiment: Antibacterial activity against IMP-4 producing Pseudomonas aeruginosa isolate 207272 after 18 hrs in presence of BPL by CLSI broth microdilution method; conditions: isolate 207272, 18 h; outline: as §1
[45] = system: Pseudomonas aeruginosa; experiment: Selectivity index, ratio of MIC for against IMP-4 producing Pseudomonas aeruginosa isolate 207272 to MIC for against IMP-4 producing Pseudomonas aeruginosa isolate 207272 in presence of BPL

MIC [1]: 32 µg/mL (≈ 44.6 µM)
MIC [3]: > 64 µg/mL
MIC [4]: 32 µg/mL (≈ 44.6 µM)
MIC [5]: 16 µg/mL
MIC [6]: > 64 µg/mL
MIC [8]: 16 µg/mL
MIC [10]: 32 µg/mL (≈ 44.6 µM)
MIC [11]: 32 µg/mL
MIC [13]: 16 µg/mL (≈ 22.3 µM)
MIC [14]: 8 µg/mL
MIC [16]: 16 µg/mL (≈ 22.3 µM)
MIC [17]: 4 µg/mL
MIC [19]: 32 µg/mL (≈ 44.6 µM)
MIC [20]: 4 µg/mL
MIC [22]: 32 µg/mL (≈ 44.6 µM)
MIC [23]: 4 µg/mL
MIC [25]: 32 µg/mL (≈ 44.6 µM)
MIC [26]: 4 µg/mL
MIC [28]: 32 µg/mL (≈ 44.6 µM)
MIC [29]: 4 µg/mL
MIC [31]: > 64 µg/mL
MIC [32]: > 64 µg/mL
MIC [34]: 64 µg/mL (≈ 89.2 µM)
MIC [35]: 64 µg/mL
MIC [37]: > 64 µg/mL
MIC [38]: > 64 µg/mL
MIC [40]: 64 µg/mL (≈ 89.2 µM)
MIC [41]: 32 µg/mL
MIC [43]: > 64 µg/mL
MIC [44]: > 64 µg/mL
SMILES: CC(C)C(O/N=C(\C(=O)N[C@@H]1C(=O)N(S(=O)(=O)O)[C@@H]1COC(=O)c1ccc(O)c(O)c1Cl)c1csc(N)n1)c1cc(=O)c(O)cn1O (stereo not given in full)
Selectivity Index [2]: 2
Selectivity Index [7]: 1 - 2
Selectivity Index [9]: 2
Selectivity Index [12]: 1
Selectivity Index [15]: 2
Selectivity Index [18]: 4
Selectivity Index [21]: 8
Selectivity Index [24]: 8
Selectivity Index [27]: 8
Selectivity Index [30]: 8
Selectivity Index [33]: 1 - 2
Selectivity Index [36]: 1
Selectivity Index [39]: 1 - 2
Selectivity Index [42]: 2
Selectivity Index [45]: 1 - 2

MIC [1]: 1 µg/mL (≈ 1.7 µM)
MIC [3]: 0.5 µg/mL (≈ 0.85 µM)
MIC [4]: 1 µg/mL (≈ 1.7 µM)
MIC [5]: 0.25 µg/mL
MIC [6]: 0.5 µg/mL
MIC [8]: 0.5 µg/mL
MIC [10]: 1 µg/mL (≈ 1.7 µM)
MIC [11]: 0.5 µg/mL
MIC [13]: 1 µg/mL (≈ 1.7 µM)
MIC [14]: 1 µg/mL
MIC [16]: 2 µg/mL (≈ 3.4 µM)
MIC [17]: 1 µg/mL
MIC [19]: 2 µg/mL (≈ 3.4 µM)
MIC [20]: 1 µg/mL
MIC [22]: 2 µg/mL (≈ 3.4 µM)
MIC [23]: 1 µg/mL
MIC [25]: 8 µg/mL (≈ 13.6 µM)
MIC [26]: 0.5 µg/mL
MIC [28]: 2 µg/mL (≈ 3.4 µM)
MIC [29]: 1 µg/mL
MIC [31]: > 64 µg/mL
MIC [32]: 16 µg/mL
MIC [34]: 64 µg/mL (≈ 109 µM)
MIC [35]: 32 µg/mL
MIC [37]: 64 µg/mL (≈ 109 µM)
MIC [38]: 64 µg/mL
MIC [40]: 64 µg/mL (≈ 109 µM)
MIC [41]: 64 µg/mL
MIC [43]: > 64 µg/mL
MIC [44]: 64 µg/mL
SMILES: CC(=O)OC[C@@H]1[C@H](NC(=O)/C(=N\OC(c2cc(=O)c(O)cn2O)C(C)C)c2csc(N)n2)C(=O)N1S(=O)(=O)O (stereo not given in full)
Selectivity Index [2]: 4
Selectivity Index [7]: 1
Selectivity Index [9]: 2
Selectivity Index [12]: 2
Selectivity Index [15]: 1
Selectivity Index [18]: 2
Selectivity Index [21]: 2
Selectivity Index [24]: 2
Selectivity Index [27]: 16
Selectivity Index [30]: 2
Selectivity Index [33]: >4
Selectivity Index [36]: 2
Selectivity Index [39]: 1
Selectivity Index [42]: 1
Selectivity Index [45]: >1
